These results are taken from ChEMBL document CHEMBL4145471, “New 1,5 and 2,5-disubstituted tetrazoles-dependent activity towards surface barrier of Candida albicans” (Eur J Med Chem, 2018).

The subject of test [1] is Candida albicans. In words: Induction of apoptosis in Candida albicans ATCC 90028 protoplast assessed as late apoptotic cells at 16 ug/ml after 18 hrs Annexin V-FITC/propidium iodide staining based flow cytometry ( Rvb = 0.20 +/- 0.28%). It is filed as functional. (In general: In flow cytometry, cells or beads pass a laser one at a time.)
Test [2] relates to Candida albicans. In words: Antifungal activity against Candida albicans ATCC 90028 at 2 ug/ml after 18 hrs relative to control. Type of test: functional. An outline of the steps: (§1)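 Planktonic broth microdilution per M27-A3 in MOPS-buffered RPMI 1640 (pH 7.0), final inoculum 1.8×10^3 cells/mL, compounds 0.0313–16 µg/mL from 1600 µg/mL stocks in ethanol or DMSO. Incubated at 35°C without agitation; OD405 read at 18 and 48 h. % inhibition was derived from test, sterility (no inoculum) and solvent growth-control wells. Amphotericin B at 0.5 µg/mL served as the 100% control.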

Test [3] deals with Candida albicans. The test can be described thus: Antifungal activity against Candida albicans ATCC 90028 assessed as metabolic activity at 10 ug/ml after 48 hrs in presence of 40 ug/ml fluconazol by XTT assay relative to control. (Tetrazolium assays rely on reduction of a dye to a coloured formazan, in cell work by metabolically active cells.)
In test [4] the test system is Candida albicans. In words: Synergistic antifungal activity against Candida albicans ATCC 90028 at 10 ug/ml after 48 hrs in presence of 1.25 ug/ml fluconazol by checkerboard assay relative to control. Type of test: functional. An outline of the steps:
(§2)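 Checkerboard per M27-A3 against ATCC 90028: fluconazole at 80–1.25 µg/mL horizontally and partner compound at 80–1.25 µg/mL vertically, 100 µL yeast inoculum per well, 35°C for 48 h. After 48 h, metabolic activity was measured by XTT reduction at 475 nm (660 nm reference) relative to untreated growth control. FIC index is the sum of the FICs; <1 was defined as synergism and >1 as antagonism.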

For test [5], the system named is Candida albicans. The test can be described thus: Synergistic antifungal activity against Candida albicans ATCC 90028 at 2.5 ug/ml after 48 hrs in presence of 5 ug/ml fluconazol by checkerboard assay relative to control. It is filed as functional. An outline of the steps:
(§3)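 Checkerboard microdilution (M27-A3) on C. albicans ATCC 90028 in RPMI 1640: fluconazole (80-1.25 µg/mL) crossed with tetrazole (80-1.25 µg/mL final), incubated at 35°C for 48 h. Growth by OD405 at 18 and 48 h, endpoint taken as 100% inhibition. FIC index = sum of the two agents' FICs; <1 synergism, >1 antagonism.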

The test system of test [6] is Candida albicans. In words: Synergistic antifungal activity against Candida albicans ATCC 90028 at 80 ug/ml after 48 hrs in presence of 40 ug/ml fluconazol by checkerboard assay relative to control. It is filed as functional. The essentials:
(§4)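 Checkerboard in C. albicans ATCC 90028, inoculum prepared per CLSI M27-A3 in RPMI. Fluconazole serially diluted 80-1.25 µg/mL across the plate against the partner compound at 80-1.25 µg/mL final. Incubated 48 h at 35°C. Metabolic activity read by XTT reduction at 475 nm (660 nm reference), given as % of the untreated growth control.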

In test [7] the test system is Candida albicans. In words: Antifungal activity against Candida albicans ATCC 90028 assessed as metabolic activity at 20 ug/ml after 48 hrs in presence of 10 ug/ml fluconazol by XTT assay relative to control.
Test [8] deals with Candida albicans. In words: Antifungal activity against Candida albicans ATCC 90028 assessed as inhibition of metabolic activity at 1.25 ug/ml after 48 hrs in presence of 80 ug/ml fluconazol by XTT assay relative to control. Type of test: functional. To be noted: values are per cent of control. The essentials:
(§5)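 Checkerboard against strain ATCC 90028, inoculum per M27-A3: fluconazole 80-1.25 µg/mL on one axis, tetrazole 80-1.25 µg/mL on the other. Plates at 35°C for 48 h, then XTT metabolic reduction read at 475 nm (660 nm reference). Activity is the drop in mean absorbance against untreated growth control. FICs and their summed FIC index are taken at 50% reduction in metabolic activity.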

For test [9], the system named is Candida albicans. In words: Antifungal activity against Candida albicans ATCC 90028 at 16 ug/ml after 18 hrs relative to control. Type of test: functional. An outline of the steps:
as §1

Test [10] deals with Candida albicans. The test can be described thus: Antifungal activity against Candida albicans ATCC 90028 assessed as metabolic activity at 20 ug/ml after 48 hrs in presence of 1.25 ug/ml fluconazol by XTT assay relative to control.
The subject of test [11] is Candida albicans. The test can be described thus: Synergistic antifungal activity against Candida albicans ATCC 90028 at 80 ug/ml after 48 hrs in presence of 5 ug/ml fluconazol by checkerboard assay relative to control. It is filed as functional. The essentials: as §4
Test [12] deals with Candida albicans. The test can be described thus: Antifungal activity against Candida albicans ATCC 90028 at 0.125 ug/ml after 48 hrs relative to control. Type of test: functional. An outline of the steps:
as §1

The test system of test [13] is Candida albicans. The test can be described thus: Antifungal activity against Candida albicans ATCC 90028 assessed as inhibition of metabolic activity at 5 ug/ml after 48 hrs in presence of 2.5 ug/ml fluconazol by XTT assay relative to control. Type of test: functional. To be noted: values are per cent of control. An outline of the steps:
(§6)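 C. albicans ATCC 90028 in checkerboard: fluconazole serial dilutions (80-1.25 µg/mL) crossed with tetrazole (80-1.25 µg/mL final), M27-A3 inoculum in RPMI 1640, 35°C for 48 h. Metabolic activity measured by XTT reduction, read at 475 nm (660 nm reference). Activity expressed relative to untreated growth control absorbance.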

Test [14] has as its system Candida albicans. The test can be described thus: Synergistic antifungal activity against Candida albicans ATCC 90028 at 2.5 ug/ml after 48 hrs in presence of 80 ug/ml fluconazol by checkerboard assay relative to control. Type of test: functional. An outline of the steps: as §3
The subject of test [15] is Candida albicans. In words: Synergistic antifungal activity against Candida albicans ATCC 90028 at 40 ug/ml after 48 hrs in presence of 80 ug/ml fluconazol by checkerboard assay relative to control. Type of test: functional. The essentials:
as §4

The subject of test [16] is Candida albicans. The test can be described thus: Synergistic antifungal activity against Candida albicans ATCC 90028 at 20 ug/ml after 48 hrs in presence of 80 ug/ml fluconazol by checkerboard assay relative to control. Type of test: functional. The essentials: as §4
Test [17] concerns Candida albicans. In words: Antifungal activity against Candida albicans ATCC 90028 assessed as inhibition of metabolic activity at 2.5 ug/ml after 48 hrs in presence of 2.5 ug/ml fluconazol by XTT assay relative to control. It is filed as functional. To be noted: ATCC 90028, 48 h, values are per cent of control. An outline of the steps: as §6
Test [18] relates to Candida albicans. The test can be described thus: Synergistic antifungal activity against Candida albicans ATCC 90028 at 80 ug/ml after 48 hrs in presence of 10 ug/ml fluconazol by checkerboard assay relative to control. It is filed as functional. The essentials:
as §4

In test [19] the test system is Candida albicans. The test can be described thus: Synergistic antifungal activity against Candida albicans ATCC 90028 at 10 ug/ml after 48 hrs in presence of 2.5 ug/ml fluconazol by checkerboard assay relative to control. It is filed as functional. An outline of the steps:
as §3

Test [20] has as its system Candida albicans. In words: Antifungal activity against Candida albicans ATCC 90028 assessed as inhibition of metabolic activity at 10 ug/ml after 48 hrs in presence of 5 ug/ml fluconazol by XTT assay relative to control. Type of test: functional. To be noted: values are per cent of control. An outline of the steps:
as §5

Test [21] has as its system Candida albicans. The test can be described thus: Antifungal activity against Candida albicans ATCC 90028 assessed as inhibition of metabolic activity at 1.25 ug/ml after 48 hrs in presence of 40 ug/ml fluconazol by XTT assay relative to control. To be noted: values are per cent of control. It is filed as functional. The essentials:
as §5

The subject of test [22] is Candida albicans. The test can be described thus: Synergistic antifungal activity against Candida albicans ATCC 90028 at 1.25 ug/ml after 48 hrs in presence of 10 ug/ml fluconazol by checkerboard assay relative to control. It is filed as functional. An outline of the steps: as §2

In general, residual activity refers to the share of the control activity or signal that is left under treatment.

Structures are written as SMILES.

For `CCOC(=O)CCn1nnc(-c2ccccc2)n1`, the Activity in the test on Candida albicans [1] came to 1.2%; in the test with Candida albicans [2], 99.35%; with Candida albicans [9] it was 99.95%; in the test on Candida albicans [12], 99.18%. Moreover, the Metabolic activity came out at 94.14% in the test with Candida albicans [3], 59.93% in the test with Candida albicans [7] and 90.68% in the test on Candida albicans [10]. The “growth inhibition (GI)” value in the test with Candida albicans [4] is on record as 99.72%; in the test with Candida albicans [5], 99.08%; in the test on Candida albicans [6], 99.34%; in the test on Candida albicans [11] it was 99.18%; in the test with Candida albicans [14] it was 99.54%; with Candida albicans [15], 99.58%. In addition, the “growth inhibition (GI)” value with Candida albicans [16] is 99.25%; in the test on Candida albicans [18] it was 99.84%; in the test with Candida albicans [19], 99.62%; in the test on Candida albicans [22], 99.65%. In addition, the residual activity in the test on Candida albicans [8] amounted to 66.82%; with Candida albicans [13], 80.73%; with Candida albicans [20], 100%; in the test with Candida albicans [21], 86.85%. Moreover, in the test with Candida albicans [17], the residual activity at 2.5 µg/mL came out at 82.6%.
In the case of `Cc1ccc(-c2nnn(CCCN3CCOCC3)n2)cc1`, the Activity in the test with Candida albicans [2] worked out at 95.72%; in the test with Candida albicans [9], 99.87%; with Candida albicans [12] it was 98.96%. For the same compound, the Metabolic activity with Candida albicans [3] is reported as 100%; in the test on Candida albicans [7] it was 46.94%; in the test with Candida albicans [10], 76.07%. The “growth inhibition (GI)” value in the test with Candida albicans [4] was 97.81%; in the test on Candida albicans [5], 98.33%; in the test on Candida albicans [6], 99.21%; in the test with Candida albicans [11], 97.8%; with Candida albicans [14] it was 99.19%; with Candida albicans [15], 99.59%. Besides, the “growth inhibition (GI)” value in the test with Candida albicans [16] is 99.26%; with Candida albicans [18], 99.8%; in the test with Candida albicans [19], 98.46%; with Candida albicans [22] it was 99.59%. Moreover, the residual activity in the test on Candida albicans [8], in the test with Candida albicans [13], in the test with Candida albicans [20] and with Candida albicans [21] was 100% throughout. In the test on Candida albicans [17], the residual activity at 2.5 µg/mL amounted to 100%.
As for `ClCCCn1nnnc1-c1ccccc1Cl`, the Activity in the test on Candida albicans [1] worked out at 0.23%; with Candida albicans [2], 97.4%; with Candida albicans [9], 99.62%; in the test on Candida albicans [12], 99.43%. For the same compound, the results for the Metabolic activity in the test with Candida albicans [3], in the test on Candida albicans [7] and in the test with Candida albicans [10] were 100%, 68.01% and 0%, respectively. Besides, the “growth inhibition (GI)” value with Candida albicans [4] stood at 99.86%; in the test on Candida albicans [5], 98.94%; with Candida albicans [6], 99.79%; in the test on Candida albicans [11] it was 99.27%; in the test on Candida albicans [14] it was 99.49%; in the test on Candida albicans [15] it was 99.54%. For the same compound, the “growth inhibition (GI)” value is recorded as 99.33% in the test on Candida albicans [16], 99.78% in the test on Candida albicans [18], 99.41% with Candida albicans [19] and 99.66% in the test on Candida albicans [22]. The residual activity with Candida albicans [8] is on record as 62.42%; with Candida albicans [13], 68.03%; with Candida albicans [20], 100%; with Candida albicans [21], 81.57%. In addition, the residual activity at 2.5 µg/mL in the test on Candida albicans [17] is 75.8%.
